Assay results collected from several papers.
Lines come from different studies, so protocols differ.
EGFR: Epidermal growth factor receptor (EGFR, Homo sapiens, UniProt P00533)
EGFR L858R: Epidermal growth factor receptor (EGFR, Homo sapiens, UniProt P00533, L858R)
EGFR L861Q: Epidermal growth factor receptor (EGFR, Homo sapiens, UniProt P00533, L861Q)
EGFR G719C: Epidermal growth factor receptor (EGFR, Homo sapiens, UniProt P00533, G719C)
EGFR L858R/T790M: Epidermal growth factor receptor (EGFR, Homo sapiens, UniProt P00533, L858R/T790M)

SMILES	target	effect on	action	method	concentration	measurement	value
O=C(Nc1cnn(-c2csc(C(=O)NC3COC3)c2)c1)Nc1c(F)cccc1Cl	EGFR	enzyme activity	inhibitor		5 µM	remaining activity	89.4%
COc1cc(-c2cc(-c3ccc(N4CCNCC4)cc3)cnc2N)cc(OC)c1OC	EGFR L858R	enzyme activity	inhibitor		0.1 µM	inhibition	26%
COc1ccc2c(c1)O[C@@H](c1ccc(OC)c(OC)c1)C[C@H]2NC(=O)C1(c2ccc3c(c2)OC(F)(F)O3)CC1	EGFR	cell-free assay		competition with immobilised ligand	1 µM	remaining binding	96%
Cc1cc(NC(=O)c2cccc3cc(-c4cccc5[nH]nc(N)c45)ccc23)ccc1F	EGFR L861Q	enzyme activity	inhibitor		0.1 µM	activity vs control	95%
Cc1ccc(C(=O)NCc2ccsc2)cc1C#Cc1cn(C(C)C)c2ncnc(N)c12	EGFR L858R	enzyme activity	inhibitor		1 µM	activity vs control	56%
CC(C)(O)[C@H]1CC[C@H](Nc2ccc3ncc(-c4cccc(C(F)(F)F)c4)n3n2)CC1	EGFR	enzyme activity	inhibitor		1 µM	remaining activity	80%
CC(C)(C)c1nc(-c2cccc(NS(=O)(=O)c3c(F)cccc3F)c2F)c(-c2ccnc(N)n2)s1	EGFR	enzyme activity	inhibitor	radiometric	1 µM	remaining activity	119%
N#Cc1ccc(Nc2ccc3[nH]c(=O)[nH]c3c2)c(Cl)c1	EGFR	cell-free assay		competition with immobilised ligand	1 µM	remaining binding	100%
N#C/C(=C\c1ccc(O)c(O)c1)C(=O)NCc1ccccc1	EGFR	cell-free assay			0.5 µM	remaining signal	72.4%
CS(=O)(=O)NCC[C@H](NC(=O)c1cncc2c1cnn2-c1ccc(F)cc1)c1ccnc(S(C)(=O)=O)c1	EGFR G719C	cell-free assay		competition with immobilised ligand	1 µM	remaining binding	99%
CCC(=O)Nc1cc(Nc2nc(N3CCc4sccc4C3)c3cccnc3n2)c(OC)cc1N1CCN(CC)CC1	EGFR L858R/T790M	enzyme activity	inhibitor	ELISA	0.1 µM	inhibition	19.2%
Cc1ccc(NC(=O)c2ccc(C)c(C(F)(F)F)c2)cc1C#Cc1nn(C2CCC(O)CC2)c2ncnc(N)c12 (stereo not drawn)	EGFR	cell-free assay			10 µM	remaining signal	11%
CCC(=O)Nc1cc(Nc2nc(N3CCc4sccc4C3)c3cccnc3n2)c(OC)cc1N(C)C	EGFR L858R/T790M	enzyme activity	inhibitor	ELISA	0.1 µM	inhibition	6%
COc1cc2ncnc(Nc3ccc(Oc4ccccc4)c(C)c3C)c2cc1OC	EGFR L858R	enzyme activity	inhibitor		1 µM	inhibition	65%
Cc1ccc(C(=O)Nc2ccc(CN3CCN(C)CC3)c(C(F)(F)F)c2)cc1C#Cc1cnc2cccnn12	EGFR G719C	cell-free assay			23.5 nM	remaining signal	88%
C=C(Cl)C(=O)Nc1cc(Nc2nc(N3CCSCC3)c3sccc3n2)c(OC)cc1N(C)CCN(C)C	EGFR L858R/T790M	enzyme activity	inhibitor	ELISA	0.1 µM	inhibition	50.2%
O=C1Nc2ccc(Cl)cc2C1=Cc1cc(Cl)c(O)c(Cl)c1	EGFR	cell-free assay			0.5 µM	remaining signal	93.5%

SMILES	target	effect on	action	method	concentration	measurement	value
COc1cc2ncnc(Nc3ccc(Oc4ccccc4)cc3C)c2cc1OC	EGFR	enzyme activity	inhibitor		1 µM	inhibition	89%
Cc1cnc(NC2CCOCC2)nc1-n1cnc(C(=O)NC(CN)c2cc(F)cc(Cl)c2)c1 (stereo not drawn)	EGFR L858R	enzyme activity	inhibitor	radiometric	1 µM	remaining activity	112%
CC(C)c1ccc(NC(=O)c2cccs2)c(-c2nc3ccccc3[nH]c2=O)c1	EGFR	enzyme activity	inhibitor		1 µM	activity vs control	93%
CN([C@@H]1CCc2c(CC(=O)O)c3cc(S(C)(=O)=O)ccc3n2C1)S(=O)(=O)c1ccc(F)cc1	EGFR L861Q	cell-free assay		competition with immobilised ligand	1 µM	remaining binding	100%
COc1cc(Nc2c(C#N)cnc3cc(OCCCN4CCN(C)CC4)c(OC)cc23)c(Cl)cc1Cl	EGFR	cell-free assay			0.5 µM	remaining signal	3.84%
O=C1CCc2cc(Nc3cc(OC4CCOCC4)c([N+](=O)[O-])cc3Cl)ccc2N1	EGFR L858R/T790M	cell-free assay		competition with immobilised ligand	1 µM	remaining binding	76%
CC/C(=N\NC(=O)NCc1cccc(O)c1)c1ccc(O)c(C)c1O	EGFR	enzyme activity	inhibitor		0.1 µM	inhibition	4.5%
CN(C)C1CCN(CC#Cc2nn(C3CCCC3)c3nc(NCc4ccccc4)ncc23)C1 (stereo not drawn)	EGFR	enzyme activity	inhibitor	FRET	0.1 µM	inhibition	14%
CN([C@@H]1CCc2c(CC(=O)O)c3ccccc3n2C1)S(=O)(=O)c1ccc(F)cc1	EGFR L861Q	cell-free assay		competition with immobilised ligand	1 µM	remaining binding	100%
Nc1ncnc2occ(-c3ccc(NC(=O)Nc4cc(C(F)(F)F)ccc4F)cc3)c12	Epidermal growth factor receptor (EGFR, Homo sapiens, UniProt P00533, T790M)	cell-free assay			20 µM	remaining signal	12%
CN(C(=O)c1ccccc1)c1cc(N(C)c2ccc3c(c2)CCc2ccc(C(=O)NCCN4CCOCC4)cc2C3=O)ccc1F	EGFR L858R/T790M	cell-free assay		competition with immobilised ligand	1 µM	remaining binding	77%
CCOc1cc2ncnc(Nc3cccc(Br)c3)c2cc1OCC	EGFR	cell-free assay			0.5 µM	remaining signal	2.02%
CC(C)[C@@H]1NC(=O)[C@H](CCCNC(=N)N)NC(=O)[C@H](Cc2ccc(O)cc2)NC(=O)[C@H](C(C)C)NC(=O)[C@H](C(C)C)NC(=O)[C@H](CCCNC(=N)N)NC(=O)[C@H](CC(=O)O)NC(=O)[C@H](CC(=O)O)NC(=O)CCNC(=O)[C@H](Cc2ccc(O)cc2)NC(=O)[C@H](Cc2ccc(O)cc2)NC(=O)[C@H](Cc2ccccc2)NC(=O)[C@@H](Cc2ccc(O)cc2)NC(=O)CSC[C@@H](C(=O)NCC(N)=O)NC(=O)[C@H](C)NC1=O	EGFR	binding		SPR		kon	192000 M⁻¹ s⁻¹
C=C(Cl)C(=O)Nc1cc(Nc2nc(Nc3cnn(C)c3)c3sccc3n2)c(OC)cc1N1CCN(C)CC1	EGFR L858R/T790M	enzyme activity	inhibitor	ELISA	0.1 µM	inhibition	54.1%
CC(=O)Nc1c(C(C)=O)c(=O)n(C)c2nc(-c3ccc(Cl)cc3Cl)c(-c3ccc(Cl)cc3)cc12	Epidermal growth factor receptor (EGFR, Homo sapiens, UniProt P00533, del746-750)	cell-free assay		competition with immobilised ligand	1 µM	remaining binding	92%
CC(C)[C@@H]1NC(=O)CCNC(=O)CCNC(=O)[C@H](Cc2ccc(O)cc2)NC(=O)[C@H](Cc2ccc(O)cc2)NC(=O)[C@H](Cc2ccccc2)NC(=O)[C@@H](Cc2ccc(O)cc2)NC(=O)CSC[C@@H](C(=O)NCC(N)=O)NC(=O)CCNC(=O)[C@H](CCCNC(=N)N)NC(=O)[C@H](CCCNC(=N)N)NC(=O)[C@H](Cc2ccc(O)cc2)NC(=O)[C@H](C(C)C)NC(=O)[C@H](C(C)C)NC(=O)[C@H](CC(N)=O)NC1=O	EGFR	binding		SPR		kon	217000 M⁻¹ s⁻¹
